According to ChEMBL document CHEMBL3627607, “A Novel Pyrazolopyridine with in Vivo Activity in Plasmodium berghei- and Plasmodium falciparum-Infected Mouse Models from Structure-Activity Relationship Studies around the Core of Recently Identified Antimalarial Imidazopyridazines” (J Med Chem, 2015):

How the values were obtained:
[1] = test system: Plasmodium falciparum; assay: Antiplasmodial activity against multidrug resistant Plasmodium falciparum K1 infected in human erythrocytes after 48 hrs by [3H]-hypoxanthine incorporation assay; type: functional, organism-based
[2] = test system: Plasmodium falciparum; assay: Antiplasmodial activity against drug sensitive Plasmodium falciparum NF54 infected in human erythrocytes after 48 hrs by [3H]-hypoxanthine incorporation assay; type: functional, organism-based
[3] = test system: Liver microsome; assay: Metabolic stability of the compound in human liver microsomes assessed as compound remaining at 0.1 uM after 30 mins by LC-MS/MS analysis; type: ADME; conditions: 0.5 h
[4] = test system: Liver microsome; assay: Metabolic stability of the compound in rat liver microsomes assessed as compound remaining at 0.1 uM after 30 mins by LC-MS/MS analysis; type: ADME; conditions: 0.5 h
[5] = Metabolic stability of the compound in mouse liver microsomes assessed as compound remaining at 0.1 uM after 30 mins by LC-MS/MS analysis; type: ADME; conditions: 0.5 h
[6] = test system: Plasmodium berghei; assay: Antiplasmodial activity against Plasmodium berghei ANKA expressing GFP infected in mouse assessed as reduction of parasitemia level at 50 mg/kg, po qd for 4 days measured on day 4 post last dose by flow cytometric analysis relative to control; type: functional; parameters: scale not given: the % may be the effect or the level left
Summary of the method: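 Mice (n = 3) infected with GFP-transfected P. berghei ANKA. Test agents were suspended in HPMC vehicle (0.5% w/v hydroxypropylmethylcellulose, 0.5% v/v benzyl alcohol, 0.4% v/v Tween 80, 0.9% w/v NaCl in water). Dosed orally at 4, 24, 48 and 72 h post-infection. Parasitemia read by flow cytometry on day 4 (96 h), detection limit 0.1%. Activity = control-minus-treated mean % parasitemia, relative to control.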

[7] = test system: Plasmodium berghei; assay: Antiplasmodial activity against Plasmodium berghei ANKA expressing GFP infected in mouse assessed as means survival days at 50 mg/kg, po qd for 4 days; type: functional
Summary of the method: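 Mice (n = 3) infected with GFP-transfected P. berghei ANKA. Compounds dissolved or suspended in HPMC vehicle (0.5% w/v hydroxypropylmethylcellulose, 0.5% v/v benzyl alcohol, 0.4% v/v Tween 80, 0.9% w/v NaCl in water). Dosed orally 4, 24, 48 and 72 h after infection. Parasitemia read by flow cytometry (detection limit 0.1%). Survival recorded as mean survival time in days.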

[8] = Drug level in mouse blood at 50 mg/kg, po after 1 hr; type: ADME, organism-based; conditions: read-out: Drug uptake
Summary of the method: (§1)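 Snapshot whole-blood levels of parent and its sulfone metabolite at 1, 4 and 24 h after the first 50 mg/kg oral dose. Samples came from the P. berghei-infected efficacy mice, dosed in HPMC suspension vehicle.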

[9] = Drug level in mouse blood at 50 mg/kg, po after 4 hrs; type: ADME, organism-based; conditions: read-out: Drug uptake; summary of the method: as §1
[10] = test system: Blood; assay: Drug level in mouse blood at 50 mg/kg, po after 24 hrs; type: ADME, organism-based; conditions: in vivo, 24 h, BLD = below limit of detection; summary of the method: as §1
[11] = Half life in rat at 10 mg/kg, po; type: ADME, organism-based; conditions: in vivo
[12] = Oral bioavailability in rat at 10 mg/kg; type: ADME, organism-based; conditions: in vivo
[13] = Half life in rat at 3 mg/kg, iv; type: ADME, organism-based; conditions: in vivo
[14] = Plasma clearance in rat at 3 mg/kg, iv; type: ADME, organism-based
[15] = Volume of distribution in rat at 3 mg/kg, iv; type: ADME, organism-based; conditions: in vivo
[16] = test system: Blood; assay: Drug level in rat blood treated with 5-(3-(Cyclopropylsulfonyl)phenyl)-3-(4-(methylsulfinyl)-phenyl)pyrazolo[1,5-a]pyridine at 20 mg/kg, po and 5 mg/kg, iv by LC-MS/MS analysis; type: ADME, organism-based; conditions: in vivo
Summary of the method: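 Metabolites identified by LC-ESI-MS/MS in blood samples from the rat PK study (oral and intravenous dosing).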

[17] = Cmax in Plasmodium falciparum 3D7 infected in non-myelodepleted NOD-SCID IL2Rgammanull mouse engrafted with human erythrocytes at 0.1 mg/kg, po; type: ADME, organism-based; parameters: dose 0.1 mg/kg, route oral; conditions: in vivo
Summary of the method: (§2)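 Engrafted NSG (scid IL2Rgc null) mice infected with P. falciparum were given one oral dose per day for four days. Blood was sampled to measure parent and its sulfone metabolite.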

[18] = Tmax in Plasmodium falciparum 3D7 infected in non-myelodepleted NOD-SCID IL2Rgammanull mouse engrafted with human erythrocytes at 0.1 mg/kg, po; type: ADME, organism-based; conditions: in vivo; summary of the method: as §2
[19] = Cmax in Plasmodium falciparum 3D7 infected in non-myelodepleted NOD-SCID IL2Rgammanull mouse engrafted with human erythrocytes at 0.5 mg/kg, po; type: ADME, organism-based; parameters: dose 0.5 mg/kg, route oral; conditions: in vivo; summary of the method: as §2
[20] = Tmax in Plasmodium falciparum 3D7 infected in non-myelodepleted NOD-SCID IL2Rgammanull mouse engrafted with human erythrocytes at 0.5 mg/kg, po; type: ADME, organism-based; conditions: in vivo
Summary of the method: (§3)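 Humanized NSG mice infected with P. falciparum received one oral dose per day for 4 consecutive days. Blood was sampled for exposure, with levels of both parent and its main active metabolite measured. Tmax was taken from the blood concentration–time profile after oral dosing.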

[21] = Cmax in Plasmodium falciparum 3D7 infected in non-myelodepleted NOD-SCID IL2Rgammanull mouse engrafted with human erythrocytes at 1.5 mg/kg, po; type: ADME, organism-based; parameters: dose 1.5 mg/kg, route oral; conditions: in vivo; summary of the method: as §2
[22] = Tmax in Plasmodium falciparum 3D7 infected in non-myelodepleted NOD-SCID IL2Rgammanull mouse engrafted with human erythrocytes at 1.5 mg/kg, po; type: ADME, organism-based; conditions: in vivo; summary of the method: as §3
[23] = Cmax in Plasmodium falciparum 3D7 infected in non-myelodepleted NOD-SCID IL2Rgammanull mouse engrafted with human erythrocytes at 10 mg/kg, po; type: ADME, organism-based; parameters: dose 10 mg/kg, route oral; conditions: in vivo; summary of the method: as §2
[24] = Tmax in Plasmodium falciparum 3D7 infected in non-myelodepleted NOD-SCID IL2Rgammanull mouse engrafted with human erythrocytes at 10 mg/kg, po; type: ADME, organism-based; conditions: in vivo; summary of the method: as §3
[25] = Cmax in Plasmodium falciparum 3D7 infected in non-myelodepleted NOD-SCID IL2Rgammanull mouse engrafted with human erythrocytes at 30 mg/kg, po; type: ADME, organism-based; parameters: dose 30 mg/kg, route oral; conditions: in vivo; summary of the method: as §2
[26] = Tmax in Plasmodium falciparum 3D7 infected in non-myelodepleted NOD-SCID IL2Rgammanull mouse engrafted with human erythrocytes at 30 mg/kg, po; type: ADME, organism-based; conditions: in vivo; summary of the method: as §3
[27] = AUC (0 to 23 hrs) in Plasmodium falciparum 3D7 infected in non-myelodepleted NOD-SCID IL2Rgammanull mouse engrafted with human erythrocytes at 30 mg/kg, po; type: ADME, organism-based; parameters: dose 30 mg/kg, time < 23 hr, route oral; conditions: in vivo; summary of the method: as §2
[28] = AUC (0 to 8 hrs) in Plasmodium falciparum 3D7 infected in non-myelodepleted NOD-SCID IL2Rgammanull mouse engrafted with human erythrocytes at 0.1 mg/kg, po; type: ADME, organism-based; parameters: time < 8 hr, dose 0.1 mg/kg, route oral; conditions: in vivo; summary of the method: as §2
[29] = AUC (0 to 23 hrs) in Plasmodium falciparum 3D7 infected in non-myelodepleted NOD-SCID IL2Rgammanull mouse engrafted with human erythrocytes at 0.5 mg/kg, po; type: ADME, organism-based; parameters: time < 23 hr, dose 0.5 mg/kg, route oral; conditions: in vivo; summary of the method: as §2
[30] = AUC (0 to 23 hrs) in Plasmodium falciparum 3D7 infected in non-myelodepleted NOD-SCID IL2Rgammanull mouse engrafted with human erythrocytes at 1.5 mg/kg, po; type: ADME, organism-based; parameters: time < 23 hr, dose 1.5 mg/kg, route oral; conditions: in vivo; summary of the method: as §2
[31] = AUC (0 to 23 hrs) in Plasmodium falciparum 3D7 infected in non-myelodepleted NOD-SCID IL2Rgammanull mouse engrafted with human erythrocytes at 10 mg/kg, po; type: ADME, organism-based; parameters: dose 10 mg/kg, time < 23 hr, route oral; conditions: in vivo; summary of the method: as §2
[32] = test system: Plasmodium berghei; assay: Antiplasmodial activity against sporozoite stage of Plasmodium berghei expressing luciferase infected in human HepG2-A16-CD81EGFP cells preincubated with cells for 18 hrs followed by protozoal infection measured after 48 hrs by bioluminescence assay; type: functional, organism-based
Summary of the method: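 HepG2 cells were pretreated 18 h with compound, then infected with freshly dissected luciferase-expressing P. berghei sporozoites. After a further 48 h with compound, viability of exoerythrocytic forms and of HepG2 host cells was read by bioluminescence.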

[33] = test system: Liver microsome; assay: Drug level in rat liver microsomes treated with 5-(3-(Cyclopropylsulfonyl)phenyl)-3-(4-(methylsulfinyl)-phenyl)pyrazolo[1,5-a]pyridine at 10 uM after 1 hr by LC-MS/MS analysis; type: ADME
Summary of the method: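 Metabolites identified by LC-ESI-MS/MS after in vitro incubation with rat liver microsomes.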

In the case of CS(=O)(=O)c1ccc(-c2cnn3ccc(-c4cccc(S(=O)(=O)C5CC5)c4)cc23)cc1, the IC50 [1] is reported as 2.4 nM, the IC50 [2] is reported as 2.7 nM and the Stability [3] is reported as “Stable”. The Stability [4] was “Stable”, the Stability [5] was “Stable” and the Activity [6] was 71%. For the same molecule, the MSD [7] was 7 days, the concentration at 1 h [8] was 697 nM and the concentration at 4 h [9] was 1060 nM. The Drug uptake [10] was “BLD”, the half-life [11] was 5.7 h and the bioavailability [12] was 61%. For the same molecule, the half-life [13] was 2.7 h, the clearance [14] was 3.5 mL/min/kg and the Vd [15] was 0.8 L/kg. The Drug metabolism [16] was “metabolite_detected”, the Cmax [17] was 25 ng/mL and the Tmax [18] was 2 h. It also gave a Cmax [19] of 106 ng/mL, a Tmax [20] of 2 h and a Cmax [21] of 467 ng/mL. It also gave a Tmax [22] of 2 h, a Cmax [23] of 2600 ng/mL and a Tmax [24] of 4 h. It also gave a Cmax [25] of 7430 ng/mL, a Tmax [26] of 8 h and an AUC(0-t) at 23 h [27] of 78300 ng·h/mL. It also gave an AUC(0-t) at 8 h [28] of 139 ng·h/mL, an AUC(0-t) at 23 h [29] of 1010 ng·h/mL and an AUC(0-t) at 23 h [30] of 3200 ng·h/mL. The AUC(0-t) at 23 h [31] was 24800 ng·h/mL, the IC50 [32] was 20 nM and the Drug metabolism [33] was “metabolite_detected”.
